From ChEMBL document CHEMBL1773057, “Design, synthesis and in vitro antimicrobial evaluation of novel Imidazo[1,2-a]pyridine and imidazo[2,1-b][1,3]benzothiazole motifs” (2011)
Values after ≈ are worked out from the molar mass of the structure shown.

How the values were obtained:
Type in all cases: functional
[1] = tested on: Klebsiella aerogenes; experiment: Antimicrobial activity against Enterobacter aerogenes after 24 hrs by broth microdilution method
Procedure, shortened: (§1)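 Broth microdilution. Bacteria were grown on Mueller-Hinton agar and diluted in Mueller-Hinton broth. Compounds were made as 1000 µg/mL stocks in 50% DMSO/H₂O and added to wells as two-fold dilutions starting at 500 µg/mL, then inoculated. Sealed plates were incubated at 37 °C for 24 h in a humid chamber. MIC was the lowest concentration with no visible turbidity.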

[2] = tested on: Nannizzia gypsea; experiment: Antimicrobial activity against Microsporum gypseum after 48 hrs by broth microdilution method
Procedure, shortened: (§2)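 Fungi were grown on Sabouraud dextrose agar. Inocula were prepared in Sabouraud liquid medium at 37 °C for 12 h, then diluted in RPMI-1640 with L-glutamine, MOPS-buffered at pH 7. Compounds were made as 1000 µg/mL stocks in 50% DMSO/H₂O and tested as two-fold dilutions from 500 µg/mL. Sealed plates were incubated at 37 °C for 48 h in a humid chamber. MIC was the lowest concentration without visible turbidity.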

[3] = tested on: Pseudomonas aeruginosa; experiment: Antimicrobial activity against Pseudomonas aeruginosa after 24 hrs by broth microdilution method; procedure, shortened: as §1
[4] = tested on: Candida albicans; experiment: Antimicrobial activity against Candida albicans after 48 hrs by broth microdilution method; procedure, shortened: as §2
[5] = tested on: Candida parapsilosis; experiment: Antimicrobial activity against Candida parapsilosis after 48 hrs by broth microdilution method; settings: Lodderomyces parapsilosis; procedure, shortened: as §2
[6] = tested on: Priestia megaterium; experiment: Antimicrobial activity against Bacillus megaterium after 24 hrs by broth microdilution method; procedure, shortened: as §1
[7] = tested on: Enterococcus faecalis; experiment: Antimicrobial activity against Enterococcus faecalis after 24 hrs by broth microdilution method; procedure, shortened: as §1
[8] = tested on: Aspergillus flavus; experiment: Antimicrobial activity against Aspergillus flavus after 48 hrs by broth microdilution method; procedure, shortened: as §2
[9] = tested on: Staphylococcus aureus; experiment: Antimicrobial activity against Staphylococcus aureus after 24 hrs by broth microdilution method; procedure, shortened: as §1
[10] = tested on: Escherichia coli; experiment: Antimicrobial activity against Escherichia coli after 24 hrs by broth microdilution method; procedure, shortened: as §1

Compound	MIC [1] [µg/mL]	MIC [2] [µg/mL]	MIC [3] [µg/mL]	MIC [4] [µg/mL]	MIC [5] [µg/mL]	MIC [6] [µg/mL]	MIC [7] [µg/mL]	MIC [8] [µg/mL]	MIC [9] [µg/mL]	MIC [10] [µg/mL]
Fc1ccc(Nc2c(-c3cnc4ccc(Br)cc4c3)nc3ccc(-c4nnc(-c5ccc(F)cc5)o4)cn23)cc1	0.41 (≈ 0.689 µM)	1.14 (≈ 1.91 µM)	0.75 (≈ 1.26 µM)	1.22 (≈ 2.05 µM)	1.35 (≈ 2.27 µM)	2.21 (≈ 3.71 µM)	1.38 (≈ 2.32 µM)	1.32 (≈ 2.22 µM)	0.46 (≈ 0.773 µM)	0.75 (≈ 1.26 µM)
O=[N+]([O-])c1ccc(-c2nnc(-c3ccc4nc(-c5cnc6ccc(Br)cc6c5)c(Nc5ccc(F)cc5)n4c3)o2)cc1	1.27 (≈ 2.04 µM)	8.27 (≈ 13.3 µM)	1.58 (≈ 2.54 µM)	6.4 (≈ 10.3 µM)	5.34 (≈ 8.58 µM)	3.11 (≈ 5 µM)	2.13 (≈ 3.42 µM)	7.15 (≈ 11.5 µM)	1.45 (≈ 2.33 µM)	1.72 (≈ 2.76 µM)
Fc1ccc(Nc2c(-c3cnc4ccc(Br)cc4c3)nc3sc4cc(F)ccc4n23)cc1	0.51 (≈ 1.01 µM)	1.24 (≈ 2.44 µM)	0.34 (≈ 0.67 µM)	1.21 (≈ 2.38 µM)	1.13 (≈ 2.23 µM)	1.12 (≈ 2.21 µM)	0.51 (≈ 1.01 µM)	1.3 (≈ 2.56 µM)	0.43 (≈ 0.848 µM)	0.35 (≈ 0.69 µM)
Fc1ccc(Nc2c(-c3cnc4ccc(F)cc4c3)nc3sc4cc(F)ccc4n23)cc1	0.34 (≈ 0.762 µM)	1.2 (≈ 2.69 µM)	0.15 (≈ 0.336 µM)	1.12 (≈ 2.51 µM)	1.14 (≈ 2.55 µM)	0.83 (≈ 1.86 µM)	0.21 (≈ 0.47 µM)	1.23 (≈ 2.76 µM)	0.26 (≈ 0.582 µM)	0.23 (≈ 0.515 µM)
COc1ccc2ncc(-c3nc4sc5cc(F)ccc5n4c3Nc3ccc(F)cc3)cc2c1	13.4 (≈ 29.3 µM)	17.5 (≈ 38.2 µM)	11.9 (≈ 25.9 µM)	11.2 (≈ 24.4 µM)	13.6 (≈ 29.6 µM)	19.1 (≈ 41.8 µM)	11.2 (≈ 24.4 µM)	15.3 (≈ 33.4 µM)	12.4 (≈ 27.1 µM)	10.4 (≈ 22.7 µM)
Cc1ccc2ncc(-c3nc4sc5cc(F)ccc5n4c3Nc3ccc(F)cc3)cc2c1	9.57 (≈ 21.6 µM)	18.4 (≈ 41.6 µM)	9.66 (≈ 21.8 µM)	12.2 (≈ 27.5 µM)	14.4 (≈ 32.6 µM)	18.6 (≈ 42.1 µM)	9.45 (≈ 21.4 µM)	13.4 (≈ 30.2 µM)	8.63 (≈ 19.5 µM)	10.4 (≈ 23.5 µM)
Fc1ccc(Nc2c(-c3c[nH]c4ccc(Br)cc34)nc3sc4cc(F)ccc4n23)cc1	0.32 (≈ 0.646 µM)	3.15 (≈ 6.36 µM)	0.53 (≈ 1.07 µM)	2.23 (≈ 4.5 µM)	2.32 (≈ 4.68 µM)	1.69 (≈ 3.41 µM)	0.87 (≈ 1.76 µM)	2.13 (≈ 4.3 µM)	0.18 (≈ 0.363 µM)	0.44 (≈ 0.888 µM)
Fc1ccc(Nc2c(-c3c[nH]c4ccc(F)cc34)nc3sc4cc(F)ccc4n23)cc1	0.23 (≈ 0.529 µM)	1.23 (≈ 2.83 µM)	0.11 (≈ 0.253 µM)	1.15 (≈ 2.65 µM)	1.24 (≈ 2.85 µM)	1.52 (≈ 3.5 µM)	0.41 (≈ 0.944 µM)	1.15 (≈ 2.65 µM)	0.18 (≈ 0.414 µM)	0.14 (≈ 0.322 µM)
Cc1ccc2[nH]cc(-c3nc4sc5cc(F)ccc5n4c3Nc3ccc(F)cc3)c2c1	14.6 (≈ 34 µM)	10.5 (≈ 24.5 µM)	16.2 (≈ 37.6 µM)	14.6 (≈ 34 µM)	16.5 (≈ 38.3 µM)	22.1 (≈ 51.5 µM)	9.17 (≈ 21.3 µM)	14.6 (≈ 33.8 µM)	10.1 (≈ 23.5 µM)	14.5 (≈ 33.7 µM)
COc1ccc2c(c1)sc1nc(-c3c[nH]c4ccc(Br)cc34)c(Nc3ccc(F)cc3)n12	8.13 (≈ 16 µM)	4.14 (≈ 8.16 µM)	9.69 (≈ 19.1 µM)	4.12 (≈ 8.12 µM)	5.63 (≈ 11.1 µM)	13.2 (≈ 26.1 µM)	10.6 (≈ 20.8 µM)	3.21 (≈ 6.33 µM)	7.33 (≈ 14.4 µM)	8.12 (≈ 16 µM)
COc1ccc2[nH]cc(-c3nc4sc5cc(F)ccc5n4c3Nc3ccc(F)cc3)c2c1	17.8 (≈ 40 µM)	19.6 (≈ 44 µM)	18.5 (≈ 41.5 µM)	17.5 (≈ 39.2 µM)	16.6 (≈ 37.2 µM)	23.4 (≈ 52.5 µM)	19.5 (≈ 43.8 µM)	15.5 (≈ 34.8 µM)	17.4 (≈ 38.9 µM)	19.7 (≈ 44.1 µM)
CC1(C)S[C@@H]2[C@H](NC(=O)[C@H](N)c3ccc(O)cc3)C(=O)N2[C@H]1C(=O)O [AMOXICILLIN]	3.45 (≈ 9.44 µM)	–	14.7 (≈ 40.1 µM)	–	–	2.28 (≈ 6.24 µM)	1.62 (≈ 4.43 µM)	–	12.9 (≈ 35.4 µM)	15.3 (≈ 41.9 µM)
C=CC1=C(C(=O)O)N2C(=O)[C@@H](NC(=O)/C(=N\OCC(=O)O)c3csc(N)n3)[C@H]2SC1 [CEFIXIME]	27.1 (≈ 59.8 µM)	–	16.4 (≈ 36.2 µM)	–	–	126 (≈ 279 µM)	28.6 (≈ 63 µM)	–	34.6 (≈ 76.4 µM)	2.12 (≈ 4.68 µM)
OC(Cn1cncn1)(Cn1cncn1)c1ccc(F)cc1F [FLUCONAZOLE]	–	6.57 (≈ 21.5 µM)	–	2.11 (≈ 6.89 µM)	4.35 (≈ 14.2 µM)	–	–	9.22 (≈ 30.1 µM)	–	–
